Experiments:
[1] = log 1/anion production.; assay type: functional
[2] = E1/2 for the half-wave potential at pH=7.0 in V57; assay type: ADME
Fungi = test: log 1/MIC for fungi in mmol/L; assay type: functional
[3] = Observed rate of hydrolysis (logKobs) (pH=4.0); assay type: ADME
Summary of the method: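 Hydrolysis followed by cyclic voltammetry at 20 °C in deaerated 0.1 M acetate buffers (pH 5.0–3.5) or 0.02 M NaH2PO4 (pH 3.5, 3.0), ionic strength 0.1 M (NaNO3). Decrease of the parent cathodic peak tracked over time. Pseudo-first-order kobs from linear regression of log concentration versus time.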

L1210 [4] = test: log 1/D125 for the dose (mmol/kg) to give 125%T/C ratio (L1210) in vivo; assay type: functional, Mus musculus
[5] = HPLC capacity factor (logK); assay type: ADME
B16 = test: log 1/D125 or the dose (mmol/kg) to give 125%T/C ratio (B16) in vivo; assay type: functional, Mus musculus
[6] = Electrochemically observed pKa (pKred) of aziridines; assay type: physicochemical; settings: read-out: pKred
L1210 [7] = test: log 1/ID75 for the in vitro clonogenic L1210 assay with ID75 in umol/L; assay type: functional, Mus musculus

Row | Log 1/MIC (mM L-1) (Fungi) | Log K [5] | SMILES | E 1/2 [2] | Log 1/ID75 (uM L-1) (L1210 [7]) | also measured
1 |  |  | O=C1C(N2CCCC2)=C(N2CC2)C(=O)C(N2CCCC2)=C1N1CC1 | -0.315 |  | Log 1/D125 (mM kg-1) (B16): 2.4; pKa [6]: 10.6; Log 1/D125 (L1210) (mM kg-1) (L1210 [4]): 2.07
2 |  | 0.591 | CN(C)C1=CC(=O)c2ccccc2C1=O |  |  | 
3 |  |  | COC1=C(N2CC2)C(=O)C(OC)=C(N2CC2)C1=O | -0.179 | 0.15 | Log 1/D125 (mM kg-1) (B16): 3.53; pKa [6]: 8; Log 1/D125 (L1210) (mM kg-1) (L1210 [4]): 2.38; Log Kobs [3]: -3.26
4 | -0.26 |  | COC1=C(C)C(=O)C(N2CCCC2)=CC1=O | -0.315 | -1.66 | 
5 |  | 0.259 | NC1=C(Cl)C(=O)c2ccccc2C1=O |  |  | 
6 |  | 0.607 | CC1=CC(=O)c2ccccc2C1=O [MENADIONE] |  |  | 
7 |  |  | CC1CN1C1=C(N2CCCC2)C(=O)C(N2CC2C)=C(N2CCCC2)C1=O (stereo unspecified) | -0.303 |  | pKa [6]: 11.1
8 |  | 0.748 | O=C1C=C(Br)C(=O)c2ccccc21 [2-Bromo-1,4-naphthoquinone] |  |  | 
9 |  | 0.736 | O=C1C=C(N2CCCC2)C(=O)c2ccccc21 |  |  | 
10 | 0.85 |  | CCOC(=O)NC1=CC(=O)C(NC(=O)OCC)=CC1=O |  | 0.09 | 
11 |  | 0.896 | O=C1C=C(N2CC=CC2)C(=O)c2ccccc21 |  |  | 
12 | -0.52 |  | O=C1C=C(N2CC=CC2)C(=O)C=C1N1CC=CC1 |  | -1.62 | 
13 |  | -0.004 | CN(C)C1=CC(=O)C(N(C)C)=CC1=O |  |  | 
14 |  |  | CN(CCO)C1=C(N2CC2)C(=O)C(N(C)CCO)=C(N2CC2)C1=O | -0.225 | 0.09 | pKa [6]: 9.7
15 |  |  | OCC/N=C1C(O)=C(N2CC2)/C(=N\CCO)C(O)=C/1N1CC1 | -0.385 | 0.42 | Log 1/D125 (mM kg-1) (B16): 3.94; pKa [6]: 9.5; Log 1/D125 (L1210) (mM kg-1) (L1210 [4]): 3.39; Log Kobs [3]: -2.8
16 |  | 0.136 | CC1=CC(=O)C=C(C)C1=O |  |  | 
17 | -0.3 |  | CC1=C(C)C(=O)C(N2CCCC2)=CC1=O | -0.303 | -1.7 | 
18 |  |  | NC1=C(N2CC2)C(=O)C(N)=C(N2CC2)C1=O |  | 1.16 | 
19 | -0.17 |  | CC1=C(C)C(=O)C(N2CC=CC2)=CC1=O | -0.311 | -0.71 | 
20 |  |  | C/N=C1C(O)=C(N2CC2C)/C(=N\C)C(O)=C\1N1CC1C (stereo unspecified) | -0.4 |  | Log 1/D125 (mM kg-1) (B16): 2.33; pKa [6]: 9.3; Log 1/D125 (L1210) (mM kg-1) (L1210 [4]): 2.19
21 | -0.38 | 0.587 | O=C1C=C(N2CCCC2)C(=O)C=C1N1CCCC1 | -0.439 | -1.61 | 

Row | SMILES | Log 1/MIC (mM L-1) (Fungi) | Log K [5] | E 1/2 [2] | Log 1/ID75 (uM L-1) (L1210 [7]) | also measured
22 | O=C1C(Cl)=C(N2CC2)C(=O)C(Cl)=C1N1CC1 | 1.63 |  | -0.133 |  | Log 1/conc (mM min-1 L-1) [1]: 2.74; Log Kobs [3]: -4.7
23 | CC1CN1C1=C(Cl)C(=O)C(N2CC2C)=C(Cl)C1=O (stereo unspecified) | 1.16 |  | -0.125 |  | Log 1/conc (mM min-1 L-1) [1]: 2.65; Log 1/D125 (L1210) (mM kg-1) (L1210 [4]): 1.16; Log Kobs [3]: -4.15
24 | O=C1C=C(N2CC2)C(=O)c2ccccc21 |  | 0.346 |  |  | 
25 | O=C1C=CC(=O)c2ccccc21 [NAPHTHOQUINONE] |  | 0.299 |  |  | 
26 | CC1CN1C1=CC(=O)c2ccccc2C1=O (stereo unspecified) |  | 0.611 |  |  | 
27 | O=C1C(N2CC2)=C(N2CC2)C(=O)C(N2CC2)=C1N1CC1 | 0.95 |  | -0.245 | 0.9 | pKa [6]: 7.7; Log Kobs [3]: -3.7
28 | CC1CN1C1=C(Br)C(=O)C(N2CC2C)=C(Br)C1=O (stereo unspecified) | 1.28 |  |  | 0.77 | Log 1/conc (mM min-1 L-1) [1]: 2.8; Log Kobs [3]: -3.45
29 | CC1=C(N2CC2)C(=O)C(Cl)=C(N2CC2)C1=O |  | 0.2 | -0.197 | 2.41 | Log 1/conc (mM min-1 L-1) [1]: 2.42; Log 1/D125 (mM kg-1) (B16): 2.68; pKa [6]: 8.5; Log 1/D125 (L1210) (mM kg-1) (L1210 [4]): 1.99; Log Kobs [3]: -4.32
30 | O=C1C=CC(=O)C=C1 [BENZOQUINONE] |  | -0.466 |  |  | 

Source: ChEMBL document CHEMBL1129476, “In vivo activity and hydrophobicity of cytostatic aziridinyl quinones” (J Med Chem, 1996)
